From PubChem BioAssay
Arr AP2 block – human beta-arrestin and AP2 interaction inhibition. FITC-arrestin peptide / GST-AP2 beads, flow cytometry; AP2 beta2 appendage carries R879A mutation. inhibition, % at 10 µM. 340,000 compounds, 0.31% hits. AID 504490;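 active = inhibition above a set limit, near 3 SD of compounds lacking own fluorescence, cut at about 54% in these data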;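 note: plate controls were DMSO wells for no effect and 5 µM unlabelled arrestin peptide for full effect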
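System: GST-AP2 R879A bound to glutathione beads, E. coli-expressed. Also added: 50 nM FITC-arrestin peptide. Schedule: compound with beads 12 min RT, then probe 1 h RT. Signal: bead flow cytometry, FITC channel. Read-out basis: percent response.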
H9c2 protect – protects H9c2 cardiomyocytes from peroxide injury; AID 588492; H2O2 injury protection, ATPLite, 2 h; protection from H2O2 cell death, % at 20 µM; 360,000 compounds, 0.63% hits;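 active = compounds giving at least 50% protection of heart cells from peroxide-induced death in the single-dose screen, raw or plate-pattern-corrected value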;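 note: 0% = DMSO wells with peroxide and 100% = DMSO wells without peroxide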
hiPSC survival – increases survival of single human iPS cells | hiPSC single-cell survival, ATPlite luminescence; 100% = ROCK inhibitor wells, 0% = DMSO | survival enhancement, % at 20 µM | 360,000 compounds, 0.044% hits | AID 602274; in the data active = survival enhancement above about 18%;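 note: cells exposed to compounds for 16 hours before the ATP read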
FAS TE block – inhibitors of human fatty acid synthase thioesterase domain; P49327; recombinant FAS-TE, OMFH fluorogenic substrate, fluorescence endpoint; inhibition, % at 15 µM; 360,000 compounds, 0.67% hits; AID 602261;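 active = compounds whose normalised, plate-corrected inhibition of enzyme fluorescence in the single-dose primary screen is 50% or more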;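 note: 0% = DMSO with enzyme and 100% = substrate without enzyme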
GRIN3A LBD mod – modulators (binders) of human NR3A ligand-binding domain; NR3A LBD differential scanning fluorimetry, Tm shift; 0% = protein alone, 100% = glycine-bound protein; Tm shift relative to glycine control, % at 25 µM; 340,000 compounds, 2.5% hits;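 active = melting temperature shift of at least 10% of the positive control shift, at one fixed dose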
SENP1 inh – inhibitors of human SENP1 SUMO protease catalytic domain | recombinant SENP1 catalytic domain, CyPet-SUMO1-YPet FRET cleavage | inhibition, % at 10 µM | 360,000 compounds, 0.21% hits;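 active = inhibition at least 30% at 10 µM, raw YFP signal under a set limit, fluorescence ratio 0.5 to 1.5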;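 note: 0% = enzyme with DMSO and 100% = no enzyme wells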
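Test system: human SENP1 catalytic domain; medium: Tris pH 8 buffer plus EDTA, NaCl, BME, BSA, NP40, catalase; incubation: 50 min reaction at room temperature; technique: FRET, CFP and YFP emission; controls: no-enzyme low control and enzyme-plus-DMSO high control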
FAS-TE inh conf – confirmation of human fatty acid synthase thioesterase inhibitors; shares compounds with FAS TE block; recombinant FAS-TE, OMFH fluorogenic substrate, fluorescence; inhibition, % at 15 µM; 2,300 compounds, 45% hits;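 active = compounds inhibiting the enzyme by at least 50% at 15 µM in any one of the replicates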;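 note: 0% = enzyme with DMSO only and 100% = wells lacking enzyme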
SENP1 conf – confirmation of human SENP1 SUMO protease inhibitors. shares compounds with SENP1 inh. recombinant SENP1, CyPet-SUMO1-YPet FRET cleavage. inhibition, % at 10 µM. AID 651678. 520 compounds, 34% hits; in the data active = inhibition mostly above about 35%, no sharp cut-off; inactive = mostly below about 32%;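 note: 0% = enzyme with DMSO and 100% = no enzyme control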
SENP1 kin conf – SENP1 (human) inhibition, kinetic confirmation | recombinant SENP1, CyPet-SUMO1-YPet FRET kinetic cleavage | 520 compounds, 26% hits | inhibition, % at 10 µM | shares compounds with SENP1 inh | AID 651690; in the data active = inhibition mostly above about 32%, no sharp cut-off; inactive = mostly below about 29%;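 note: 0% = DMSO with enzyme and 100% = no enzyme substrate only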
The depositor's hits bear a star; · = no result shown. A selection: hits, their analogues and other compounds. The true share with any hit is near 4%.

SMILES | Arr AP2 block | H9c2 protect | hiPSC survival | FAS TE block | GRIN3A LBD mod | SENP1 inh | SENP1 conf | SENP1 kin conf | others
Cc1cccc(C)c1NC(=O)c1cc(-c2ccccn2)nc2ccccc12 | -11 | 11 | -1 | 2 | 0 | -1 | · | ·
COc1cccc(N2CC(C(=O)Nc3nnc(SCC(=O)Nc4ccc(NC(C)=O)cc4)s3)CC2=O)c1 (centres undefined) | -8 | 2 | 0 | -5 | 3 | -1 | · | ·
Cc1cccn2c(=O)c3cc(C#N)c(=NC(=O)c4cccs4)n(CCCOC(C)C)c3nc12 | -2 | 57* | 0 | 52* | -3 | -32 | · | · | FAS-TE inh conf=22
COc1ccccc1Cc1c(-c2cccc(Cl)c2)nc2ccc(Br)cn12 | · | -3 | 1 | 9 | · | 37* | -9 | -2
Cc1ccc(S(=O)(=O)N2C[C@]3(O)C[C@@H]4C(=O)N(c5ccccc5)C(=O)[C@@H]4C[C@]3(OC(=O)NC3CCCC3)C2)cc1 | · | -5 | -2 | 2 | · | -2 | · | ·
Cc1coc(NC(=O)CSc2nc(-c3ccncc3)cc(C(F)(F)F)c2C#N)n1 | -13 | 30 | -1 | 55* | -1 | 66* | 45* | 28* | FAS-TE inh conf=37*
O=C(Cc1ccccc1)N[C@@H]1c2ccccc2CC[C@@H]1OCc1ccccc1 | 5 | -5 | 5 | -1 | 0 | 1 | · | ·
COc1cc(Cn2c3ccc(NC(=O)CC(C)C(F)(F)F)cc3c(=O)n2C)ccc1F (centres undefined) | · | -4 | 1 | -4 | · | 31* | 9 | 10
O=C(C[C@H]1C[C@H](C(=O)N2CCOCC2)[C@@]2(CCC3CCCC3)c3[nH]c4ccc(Cl)cc4c3CCN2C1=O)NCCCn1ccnc1 | 1 | -10 | -2 | 55* | 0 | 0 | · | · | FAS-TE inh conf=23
CC(C)(C)c1cc(Br)c(O)c(N=Nc2ccc(S(=O)(=O)N3CCOCC3)cc2)c1 | 11 | -2 | 0 | 84* | -5 | 0 | · | · | FAS-TE inh conf=49*
NC(=O)N/N=C/c1ccc(N2CCOCC2)s1 | 14 | 8 | 1 | -19 | 1 | 47* | 75* | 52*
CCN(CC)S(=O)(=O)c1ccc(NC(=O)c2cc(-c3ccccc3)nc3ccccc23)cc1 | -1 | 2 | 0 | 31 | 2 | -1 | · | ·
O=[N+]([O-])c1ccc(Nc2ccccc2)c2nonc12 | 10 | -17 | 1 | -8 | -5 | 21 | · | ·
CCOC(=O)Cn1c(=O)c(-c2ccccc2N)nc2ccccc21 | -2 | 9 | 0 | -4 | -4 | -5 | · | ·
CCc1nc2ccc(C(=O)NCC3CCCCC3)cn2c1N(C)Cc1ccc(OC)cc1 | · | 0 | 0 | 16 | · | -11 | · | ·
CC(=O)Nc1cccc(Oc2cc(C#N)c(C#N)cc2N2CCCCCC2)c1 | 7 | -5 | 2 | 39 | -4 | -1 | · | ·
C/C(=N\Nc1ccc([N+](=O)[O-])cc1)c1ccc(C#N)cc1 | 26 | -5 | 0 | -2 | 9 | -30 | · | ·
CCNC(=O)C1CCCN(Cc2cc(C(F)(F)F)ccc2Cl)CC1 (centres undefined) | · | 4 | 0 | -6 | · | 3 | · | ·
O=C(CN1C(=O)/C(=C\C=C\c2ccccc2)SC1=S)Nc1ccc(F)cc1 | 20 | -6 | -2 | 7 | 7 | 66* | 63* | 41*
O=C(CN1CCSC1=NCc1ccccc1)c1ccc(Cl)c(Cl)c1 | 1 | 1 | 1 | 54* | -4 | 40* | -13 | -5 | FAS-TE inh conf=41
CCOC(=O)c1c(-c2ccccc2)csc1NC(=O)c1ccc(S(=O)(=O)N2CC(C)OC(C)C2)cc1 (centres undefined) | 7 | -3 | -1 | 16 | -1 | 1 | · | ·
CC(C)C(NC(=O)C12CC3CC(CC(C3)C1)C2)C(=O)N/N=C/C1=C(N2CCOCC2)C(=C\c2ccc([N+](=O)[O-])cc2)/CC1 (centres undefined) | 5 | 2 | -2 | 79* | -1 | 75* | 24 | 7 | FAS-TE inh conf=7
O=C1OCCN1C(=O)[C@H]1[C@H](c2ccc(Cl)cc2)C(c2ccc(F)cc2)=NN1c1ccc(Br)cc1 | 13 | 6 | -3 | 88* | 18* | -81 | · | · | FAS-TE inh conf=34
CCOC(=O)[C@H]1[C@H]2COc3ccc(C)cc3[C@@H]2N2C(=O)c3cc(Br)ccc3NC(=O)[C@@]12C | -5 | 20 | -1 | 57* | -1 | -1 | · | · | FAS-TE inh conf=26
Fc1cccc(Cc2c(-c3ccccc3)nc3c(Cl)cc(C(F)(F)F)cn23)c1 | · | -7 | 2 | -3 | · | -1 | · | ·
SMILES | Arr AP2 block | H9c2 protect | hiPSC survival | FAS TE block | GRIN3A LBD mod | SENP1 inh | SENP1 conf | SENP1 kin conf | others
Cc1ccc(NC(=O)CN(C)S(=O)(=O)c2cccc3cccnc23)cc1C | 5 | 4 | 3 | 3 | -5 | -2 | · | ·
CC(NS(=O)(=O)c1ccc2c(c1)oc(=O)n2C)c1ccccc1 (centres undefined) | -13 | -3 | 0 | -23 | 2 | 34* | 12 | 15
COc1ccc(CCC(=O)Nc2ccc3c(c2)OCO3)cc1 | -11 | -3 | 0 | -3 | -2 | -3 | · | ·
O=C(CCNC(=O)c1ccc([N+](=O)[O-])cc1)NCCC1=CCCCC1 | -1 | -1 | 0 | 76* | 1 | 0 | · | · | FAS-TE inh conf=83*
Cc1cccc(N=C2NN=C(c3ccc4c(c3)OCCO4)CS2)c1 | 25 | -16 | -1 | -67 | 3 | 1 | · | ·
CS(=O)(=O)c1ccc(Nc2nc(C(N)c3ccccc3Cl)cs2)cc1 (centres undefined) | · | 0 | 5 | -5 | · | 0 | · | ·
Cc1cccc(C2=NN(c3ccccc3)[C@@H](C(=O)N3CCOC3=O)[C@@H]2c2ccc(Cl)cc2)c1 | -8 | 13 | 0 | 56* | 11* | -64 | · | · | FAS-TE inh conf=18
O=C1/C(=C/c2ccc([N+](=O)[O-])cc2)C=C(c2ccccc2)N1c1ccccc1 | 14 | 0 | -4 | -12 | 1 | 40* | -4 | -2
COC(=O)CSc1nc2cc(C)ccc2cc1C#N | 1 | -20 | -2 | 19 | 0 | 62* | 15 | 22
O=C1C2=C(SCCS2)C(=O)N1CCCO | 2 | 10 | -2 | -7 | 0 | 54* | 48* | 29
Nc1c2c(nc3ccc(Br)cc13)N(Cc1ccccc1)CC2 | 6 | -3 | 0 | 5 | 0 | 59* | 13 | 9
COc1cc(S(=O)(=O)Nc2ccc3c(c2)C(=O)N(C)C3=O)ccc1NC(C)=O | -13 | 4 | 2 | -11 | 1 | 54* | 41* | 43*
Oc1ccc(C=NN=C2c3ccccc3-c3ccccc32)c(O)c1 | 13 | -20 | 1 | 27 | 23* | 71* | 78* | 51*
